From ChEMBL document CHEMBL1148686, “Synthesis and anticonvulsant activity of new N-1',N-3'-disubstituted-2'H,3H,5'H-spiro-(2-benzofuran-1,4'-imidazolidine)-2',3,5'-triones” (2006)
The source made the active and inactive calls. The calls are words filed in the database; no cut-off is given here.

Experiments:
Mus musculus [1] = assay: Protection against electroshock-induced convulsions in mouse up to 300 mg/kg, ip after 0.5 hrs by MES assay; format: functional, organism-based; parameters: dose 300 mg/kg
Summary of the method: (§1)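 Mice were dosed intraperitoneally with test drug, positive control or vehicle (DMSO) 30 min before electroshock at 50 mA for 0.2 s. The end-point was the hind limb tonic extensor component. Doses up to 300 mg/kg. Done in triplicate (n = 3). ED50 in mg/kg was derived by non-linear regression and given as mean with 95% confidence intervals.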

Mus musculus [2] = assay: Protection against PTZ-induced convulsions in mouse at 300 mg/kg, ip after 0.5 hrs by scPTZ assay; format: functional, organism-based; parameters: dose 300 mg/kg
Summary of the method: (§2)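 Mice received test drug, positive control or vehicle (DMSO) intraperitoneally 30 min before a subcutaneous PTZ injection at 80 mg/kg. The end-point was clonic seizure lasting more than 5 s. Tested up to 300 mg/kg. Run in triplicate (n = 3). ED50 in mg/kg was found by non-linear regression, as mean with 95% confidence intervals.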

Mus musculus [3] = assay: Protection against PTZ-induced convulsions in mouse up to 300 mg/kg, ip after 0.5 hrs by scPTZ assay; format: functional, organism-based; parameters: dose 300 mg/kg; summary of the method: as §2
Mus musculus [4] = assay: Protection against electroshock-induced convulsions in ip dosed mouse after 0.5 hrs by MES assay; format: functional; summary of the method: as §1
Mus musculus [5] = assay: Protection against PTZ-induced convulsions in ip dosed mouse after 0.5 hrs by scPTZ assay; format: functional; summary of the method: as §2
Mus musculus [6] = assay: Protection against electroshock-induced convulsions in mouse at 300 mg/kg, ip after 0.5 hrs by MES assay; format: functional, organism-based; parameters: dose 300 mg/kg; summary of the method: as §1

Compound | Activity (Mus musculus [1]) | ED50 (Mus musculus [4]) [mg/kg] | ED50 (Mus musculus [5]) [mg/kg] | also measured
CN1C(=S)N(c2ccccc2)C(=O)C12OC(=O)c1ccccc12 (stereo not given) | inactive | – | – | Activity (Mus musculus [2]): Active
O=C1OC2(C(=O)N(C3CCCCC3)C(=O)N2C2CCCCC2)c2ccccc21 (stereo not given) | inactive | – | – | Activity (Mus musculus [3]): inactive
CN1C(=O)N(c2ccc(C(F)(F)F)cc2)C(=O)C12OC(=O)c1ccccc12 (stereo not given) | – | > 100 | > 100 | –
O=C1NC(=O)C(c2ccccc2)(c2ccccc2)N1 [PHENYTOIN] | – | 8.1 | – | Activity (Mus musculus [3]): inactive
CC(C)N1C(=O)N(C(C)C)C2(OC(=O)c3ccccc32)C1=O (stereo not given) | inactive | – | – | Activity (Mus musculus [2]): Active
CCN1C(=O)N(c2ccccc2)C(=O)C12OC(=O)c1ccccc12 (stereo not given) | – | 81 | 54.8 | –
CCN1C(=O)N(c2ccc([N+](=O)[O-])cc2)C(=O)C12OC(=O)c1ccccc12 (stereo not given) | inactive | – | 41.8 | –
CN1C(=O)N(c2ccccc2)C(=O)C12OC(=O)c1ccccc12 (stereo not given) | – | – | 96.8 | Activity (Mus musculus [6]): Active
CCC1(c2ccccc2)C(=O)NC(=O)NC1=O [PHENOBARBITAL] | inactive | – | 20 | –
CN1C(=O)N(c2ccc(F)cc2)C(=O)C12OC(=O)c1ccccc12 (stereo not given) | – | > 100 | 87.1 | –
CCN1C(=O)N(c2ccc(F)cc2)C(=O)C12OC(=O)c1ccccc12 (stereo not given) | – | > 100 | 85.8 | –
CCN1C(=O)N(c2ccc(OC)cc2)C(=O)C12OC(=O)c1ccccc12 (stereo not given) | – | – | 82.5 | Activity (Mus musculus [6]): Active
CCCCN1C(=O)N(CCCC)C2(OC(=O)c3ccccc32)C1=O (stereo not given) | – | – | > 100 | Activity (Mus musculus [6]): Active
CCCN1C(=O)N(CCC)C2(OC(=O)c3ccccc32)C1=O (stereo not given) | – | > 100 | 78.5 | –
CCN1C(=O)N(C)C(=O)C12OC(=O)c1ccccc12 (stereo not given) | inactive | – | – | Activity (Mus musculus [2]): Active
